Bioassay records from PubChem BioAssay.
HSF-1 act: increases HSF-1 driven luciferase reporter signal | NIH3T3-HGL HSF-1 luciferase reporter, MG132, 8 h; 100% = twice DMSO control signal | activation, % at 9 µM | 300,000 tested, 1.7% active;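 active = mean replicate activation of at least 50% with a set share of replicates each reaching 50%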
Lipid droplet: hepatic lipid droplet formation modulation; AML12 mouse hepatocytes, oleate lipid droplets, BODIPY imaging; inhibition, % at 6.5 µM; 240,000 tested, 0.4% active; AID 1656;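 active = lipid droplet intensity inhibited by at least 50%, with more than 500 cells counted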
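Material: mouse AML12 hepatocyte cell line, fixed after treatment; Timing: compound with oleate, overnight; Technique: high-content imaging of BODIPY-stained droplets and DAPI nuclei; Probe or stimulus: oleate, 100 µM final; Dosing: compound at 6.5 µM only.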
CHT block: inhibits the human high affinity choline transporter. AID 488975. CHT-expressing cells, membrane potential dye, choline response; stronger effect = lower value. B-score at 10 µM. 310,000 tested, 0.86% active. Q9GZV3;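 active = B-score over 3 SD under the library average, and starting fluorescence ratio not unusually high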;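 also: choline stimulus applied at its EC90 after an EC20 pre-addition; B-score computed on integrated fluorescence ratio after choline addition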
CHT allo act: allosteric activators of human choline transporter CHT; AID 488977; CHT-expressing cells, membrane potential dye, choline EC20; stronger effect = higher value; LV-AA mutant CHT in HEK293 cells; B-score at 10 µM; Q9GZV3; 310,000 tested, 0.49% active;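 active = initial fluorescence not abnormally high and integrated response B-score, plate-corrected, over 3 SD above library mean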
PHOSPHO1 block: PHOSPHO1 (human) inhibition. Q8TCT1. recombinant PHOSPHO1, absorbance phosphatase assay. inhibition, % at 13.3 µM. 290,000 tested, 1.1% active; in the data active = inhibition above about 60%
Target sequence (Q8TCT1 whole entry, looked up): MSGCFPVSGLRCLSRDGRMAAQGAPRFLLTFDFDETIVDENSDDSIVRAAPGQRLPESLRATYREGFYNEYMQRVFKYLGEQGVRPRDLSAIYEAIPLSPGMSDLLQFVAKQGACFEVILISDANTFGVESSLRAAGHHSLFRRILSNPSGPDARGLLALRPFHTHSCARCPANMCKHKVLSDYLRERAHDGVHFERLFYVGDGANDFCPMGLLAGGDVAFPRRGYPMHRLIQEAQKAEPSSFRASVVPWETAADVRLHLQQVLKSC
HSF1 inhib: HSF1 inhibition. activity change, negative = inhibition, % at 7.5 µM (by protocol). 300,000 tested, 0.77% active. NIH3T3-HGL HSE-luciferase, MG132-induced, luminescence 8 h; stronger effect = lower value;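 active = more than half of replicate wells show activity change below -50%, luminescence cut by over half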;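 also: luciferase reports HSF-1 transcriptional activity via heat shock element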
Large screens that a line does not name were inactive. Rows were chosen to be rich in hits. Some 4.9% of all compounds tested hit in one or more screens of this group.

COc1ccc(O)c(/C=N/Nc2nc3ccccc3[nH]2)c1	HSF-1 act 235.6
CC(C)c1ccc(/C=C/C(=O)N2CCCCCC2)cc1	none
Cc1nn(-c2ccccc2)c(=S)n1-c1ccccc1	none
S=C(NC1CCCCC1)NC1CC2C=CC1C2 (configuration not stated)	HSF-1 act 85.2
O=C(O)CCCN1C(=O)/C(=C/c2cn(-c3ccccc3)nc2-c2cccs2)SC1=S	PHOSPHO1 block 72 (no result: CHT block, CHT allo act)
CCCCN(CCCC)CCNC(=O)c1ccc2nc(-c3ccccc3NC(C)=O)c(=O)[nH]c2c1	none
O=C(/C=C/Nc1ccccc1)c1ccccc1	HSF-1 act 88
COc1ccc(/C=C/C(=O)NC(=S)NNC(=O)Cc2cccs2)cc1	PHOSPHO1 block 96
Cc1[nH]n(-c2ccccc2)c(=O)c1N=Nc1ccccc1	Lipid droplet 53.6
NC(=O)CN(c1ccc(Oc2ccccc2)cc1)S(=O)(=O)c1ccccc1	none
COc1cc([N+](=O)[O-])ccc1NC(=O)CC(C)C	none
COC(=O)[C@@H](NC(=O)Nc1ccc(C(C)=O)cc1)C(C)C	none (no result: Lipid droplet)
